We go through 25 compounds from ChEMBL document CHEMBL1153860, “Design, synthesis and structure-activity relationships of antiproliferative 1,3-disubstituted urea derivatives” (Eur J Med Chem, 2009).

Experiment [1] is described as follows: Antiproliferative activity against human L02 cells after 48 hrs by MTT assay. The format is cell-based. As to conditions: L02, 48 h. The gist of the method:
(§1)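 Cells seeded at 7 × 10³/well and grown for 24 h. Exponentially growing cells were then exposed for 48 h to final concentrations of 0.1–100. MTT was added for 4 h, followed by 10% SDS in 0.01 N HCl at 37 °C for 18 h, and absorbance was read at 570 nm. Survival was expressed as % of untreated cells. IC50 was taken from six-well replicates in at least two independent experiments.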

For experiment [2], the system named is KB. The experiment is described as follows: Antiproliferative activity against human KB cells after 48 hrs by MTT assay. Type of experiment: functional, cell-based. The gist of the method: as §1

For orientation: IC50 means the point on the concentration scale where inhibition reaches its midpoint. High values mean weaker potency in that assay, low ones greater potency in that assay. Take `CN(C)C(=O)N(CCCN1CCOCC1)Cc1cc(Cl)ccc1O`: the results for the IC50 in experiment [1] and in experiment [2] were 81 µM and 1.75 µM, respectively.
The like results for `CN(C)C(=O)N(CCN1CCOCC1)Cc1ccc(O)cc1` were, in that order, 81 µM and 4.25 µM.
Compound `CN(C)C(=O)N(Cc1ccco1)Cc1cc(Br)ccc1O` yielded a half-inhibitory concentration (IC50) in experiment [2] of 32.8 µM.
In the case of `CN(C)C(=O)N(CCCN1CCOCC1)Cc1cc(Br)ccc1O`, the 50% inhibitory concentration (IC50) in experiment [1] is 86 µM; in experiment [2] it was 9 µM.
As to `CCOC(=O)N1CCC(N(Cc2ccc(O)cc2)C(=O)N(C)C)CC1`, in experiment [2], the IC50 worked out at 48.6 µM.
In the case of `CN(C)C(=O)N(CCCN1CCOCC1)Cc1ccc([N+](=O)[O-])cc1`, the IC50 in experiment [1] is 85 µM; in experiment [2], 0.52 µM.
The like results for `CN(C)C(=O)N(CCN1CCOCC1)Cc1ccc([N+](=O)[O-])cc1` were, in that order, 65 µM and 0.75 µM.
In turn, `CN(C)C(=O)N(Cc1cccc([N+](=O)[O-])c1)Cc1ccco1` returned a half-maximal inhibitory concentration (IC50) in experiment [2] of 23.8 µM.
In the case of `CN(C)C(=O)N(CCCN1CCOCC1)Cc1ccc(O)cc1`, the IC50 in experiment [1] is 109 µM; in experiment [2], 2.88 µM.
As for `CN(C)C(=O)N(Cc1ccc([N+](=O)[O-])cc1)Cc1ccco1`, inhibition in experiment [2] was half-maximal at 17.5 µM (IC50).
In turn, `CCOC(=O)N1CCC(N(Cc2cc([N+](=O)[O-])ccc2O)C(=O)N(C)C)CC1` returned an IC50 in experiment [2] of 24.2 µM.
As to `CN(C)C(=O)N(CCN1CCOCC1)Cc1cc([N+](=O)[O-])ccc1O`, the IC50 was 26 µM in experiment [1] and 4.8 µM in experiment [2].
Turning to `CN(C)C(=O)N(CCN1CCOCC1)Cc1cccc([N+](=O)[O-])c1`, the IC50 was determined as 155 µM in experiment [1] and 0.09 µM in experiment [2].
In experiment [2], `CCOC(=O)N1CCC(N(Cc2cc(Br)ccc2O)C(=O)N(C)C)CC1` registered a 50% inhibitory concentration (IC50) of 24.6 µM.
With `COc1cc([C@@H]2c3cc4c(cc3[C@@H](O[C@@H]3O[C@@H]5CO[C@@H](C)O[C@H]5[C@H](O)[C@H]3O)[C@H]3COC(=O)[C@H]23)OCO4)cc(OC)c1O` [ETOPOSIDE], the IC50 in experiment [1] turned out to be 13 µM; in experiment [2] it was 0.42 µM.
In experiment [2], `CN(C)C(=O)N(Cc1ccco1)Cc1cc(Cl)ccc1O` came in with an IC50 of 49.5 µM.
Same read-out and setting: the same measure for `CCOC(=O)N1CCC(N(Cc2cccc([N+](=O)[O-])c2)C(=O)N(C)C)CC1`: 15.6 µM; for `CCOC(=O)N1CCC(N(Cc2cc(Cl)ccc2O)C(=O)N(C)C)CC1`: 25.7 µM.
Regarding `CN(C)C(=O)N(CCN1CCOCC1)Cc1cc(Cl)ccc1O`, the IC50 in experiment [1] turned out to be 82 µM; in experiment [2] it was 2.24 µM.
The corresponding values for `CN(C)C(=O)N(CCCN1CCOCC1)Cc1cc([N+](=O)[O-])ccc1O` are 125 µM and 3.3 µM.
In experiment [2], `CCOC(=O)N1CCC(N(Cc2ccc([N+](=O)[O-])cc2)C(=O)N(C)C)CC1` displayed a 50% inhibitory concentration (IC50) of 16.4 µM.
`CN(C)C(=O)N(Cc1ccc(O)cc1)Cc1ccco1` had a half-inhibitory concentration (IC50) in experiment [2] of 52.1 µM.
For the compound `CN(C)C(=O)N(CCCN1CCOCC1)Cc1cccc([N+](=O)[O-])c1`, the IC50 came to 134 µM in experiment [1] and 0.17 µM in experiment [2].
The corresponding values for `CN(C)C(=O)N(CCN1CCOCC1)Cc1cc(Br)ccc1O` are 21 µM and 7.3 µM.
The compound `CN(C)C(=O)N(Cc1ccco1)Cc1cc([N+](=O)[O-])ccc1O` gave a concentration for half-maximal inhibition (IC50) in experiment [2] of 20.8 µM.
